This note sets out measurements from ChEMBL document CHEMBL6092128, “2-Aryl-1-hydroxyimidazoles possessing antiviral activity against a wide range of orthopoxviruses, including the variola virus” (RSC Med Chem, 2024).

Molecules are shown by their SMILES.

The test system of data set [1] is Vaccinia virus. Nature of the data set: Antiviral activity against Vaccinia virus Copenhagen infected in African green monkey Vero cells assessed as inhibition of virus-induced cytotoxicity incubated for 4 days by neutral red dye uptake based spectrophotometric analysis. Format: functional, organism-based, Orthopoxvirus vaccinia.
Data set [2] relates to Ectromelia virus. Kind of data set: Antiviral activity against Ectromelia virus K-1 infected in African green monkey Vero cells assessed as inhibition of virus-induced cytotoxicity incubated for 4 days by neutral red dye uptake based spectrophotometric analysis. As to conditions: K-1, Vero, 96 h. The class given is functional, organism-based.
Data set [3] in a line: Selectivity index, ratio of CC50 for cytotoxicity against African green monkey Vero cells to IC50 for antiviral activity against Ectromelia virus K-1 infected in African green monkey Vero cells. The class given is toxicity, cell-based. The settings on record: read-out: Ratio CC50/IC50.
The nature of data set [4]: Selectivity index, ratio of CC50 for cytotoxicity against African green monkey Vero cells to IC50 for antiviral activity against Variola virus India3a infected in African green monkey Vero cells. The class given is toxicity, cell-based. As to conditions: read-out: Ratio CC50/IC50.
A short description of data set [5]: Selectivity index, ratio of CC50 for cytotoxicity against African green monkey Vero cells to IC50 for antiviral activity against Cowpox virus Grishak infected in African green monkey Vero cells. The class given is toxicity, cell-based. The settings on record: read-out: Ratio CC50/IC50.
The subject of data set [6] is Variola virus. Kind of data set: Antiviral activity against Variola virus India3a infected in African green monkey Vero cells assessed as inhibition of virus-induced cytotoxicity incubated for 4 days by neutral red dye uptake based spectrophotometric analysis. The class given is functional, organism-based. As to conditions: 96 h.
The nature of data set [7]: Cytotoxicity against African green monkey Vero cells assessed as cell destruction incubated for 4 days by neutral red dye uptake based spectrophotometric analysis. The class given is toxicity. The settings on record: chlorocebus sabaeus, time 4 day. The method in brief: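 Uninfected confluent Vero monolayers in DMEM with 2% FBS were exposed to 3-fold compound dilutions, final 300 to 0.14 μg mL−1 (some from 600), in triplicate rows for 4 days at 37 °C. Viable cells were measured by neutral red uptake (1.5 h), acid phosphate/ethanol extraction and OD 490 nm. CC50 was taken from semilog concentration–OD curves and recalculated to μM.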

Data set [8] can be described thus: Selectivity index, ratio of CC50 for cytotoxicity against African green monkey Vero cells to IC50 for antiviral activity against Vaccinia virus Copenhagen infected in African green monkey Vero cells. As to conditions: read-out: Ratio CC50/IC50. The class given is toxicity, cell-based.
The test system of data set [9] is Cowpox virus. Nature of the data set: Antiviral activity against Cowpox virus Grishak infected in African green monkey Vero cells assessed as inhibition of virus-induced cytotoxicity incubated for 4 days by neutral red dye uptake based spectrophotometric analysis. The settings on record: 96 h. Format: functional, organism-based.
[10] abbreviates: Orthopoxvirus vaccinia, Copenhagen, Vero, 96 h, read-out: IC50.

Take `CC1(C)CC(=O)c2c(nc(-c3ccc([N+](=O)[O-])cc3)n2O)C1`: the IC50 was found to be 0.133 µM in data set [1] (setting [10]), 0.39 µM in [2], 0.38 µM in data set [6] and 1.16 µM in [9]. Also, the selectivity ratio was 358 in data set [3], 373 in [4], 123 in data set [5] and 1070 in [8]. In addition, the CC50 at 96 h in [7] turned out to be 142 µM.
Take `CC(=O)c1c(C)nc(-c2ccc(N(C)C)cc2)n1O`: the IC50 in data set [1] (setting [10]) amounted to 12.9 µM. Moreover, the CC50 at 96 h in [7] was found to be 299 µM. Moreover, in data set [8], the selectivity ratio was determined as 23.
The matching figures for `COc1ccc(-c2nc(C)c(C(C)=O)n2O)cc1`: 17.9 µM, 614 µM and 34.
In the case of `CC(=O)c1c(C)n(C)c(-c2ccc([N+](=O)[O-])cc2)[n+]1[O-]`, in data set [1] (vero), the IC50 entry is “Not_active”. Also, in [7], the CC50 at 96 h came out at 2980 µM.
In the case of `CC1(C)CC(=O)c2c(nc(-c3ccc(C#N)cc3)n2O)C1`, the IC50 was 0.498 µM in data set [1] (setting [10]), 2.49 µM in data set [2], 1.45 µM in [6] and 17.1 µM in data set [9]. Also, the selectivity ratio worked out at 70 in data set [3], 120 in [4], 10 in data set [5] and 351 in data set [8]. Further, the CC50 at 96 h in data set [7] came out at 175 µM.
For `COn1c(-c2ccc(C#N)cc2)nc(C)c1C(C)=O`, the IC50 in data set [1] (setting [10]) was 228 µM. Also, the CC50 at 96 h in data set [7] was 1060 µM. The selectivity ratio in data set [8] is < 8.
For the compound `CC1(C)CC(=O)c2c(nc(-c3ccc([N+](=O)[O-])cc3)n2OCc2c(F)cccc2F)C1`, the IC50 was 1.22 µM in data set [1] (setting [10]), 4.49 µM in data set [2] and 7.39 µM in data set [9]. Further, the selectivity ratio in data set [3] is 12; in [5] it was < 8; in data set [8], 43. Also, the half-maximal cytotoxic concentration (CC50) at 96 h in data set [7] came to 51.7 µM.
In the case of `CC(=O)c1c(C)n(C)c(-c2ccc(C#N)cc2)[n+]1[O-]`, the IC50 result in data set [1] (vero) is “Not_active”. Moreover, the CC50 at 96 h in data set [7] was found to be 1510 µM.
As to `CC1(C)CC(=O)c2c(nc(-c3ccc([N+](=O)[O-])cc3)n2OCc2ccc(Cl)c(Cl)c2)C1`, the figures for the IC50 in data set [1] (setting [10]), in [2] and in data set [9] were 0.61 µM, 1.8 µM and 7.04 µM, respectively. For the same compound, the figures for the selectivity ratio in data set [3], in data set [5] and in [8] were 60, 15 and 178, respectively. The CC50 at 96 h in data set [7] was determined as 109 µM.
In the case of `Cn1c2c([n+]([O-])c1-c1ccc([N+](=O)[O-])cc1)C(=O)CC(C)(C)C2`, the IC50 in data set [1] (setting [10]) is 183 µM. For the same compound, in data set [7], the CC50 at 96 h is 2440 µM. The selectivity ratio in [8] was determined as 13.
Take `CC1(C)CC(=O)c2c(nc(-c3ccc([N+](=O)[O-])cc3)n2OCc2ccccc2)C1`: the figures for the half-maximal inhibitory concentration (IC50) in data set [1] (setting [10]), in [2] and in [9] were 6.39 µM, 30.9 µM and 78.2 µM, respectively. In addition, the values for the selectivity ratio in [3], in data set [5] and in [8] were 38, 15 and 182, respectively. Moreover, in data set [7], the 50% cytotoxic concentration (CC50) at 96 h was 1160 µM.
`COn1c(-c2ccc(C#N)cc2)nc2c1C(=O)CC(C)(C)C2`: the IC50 in [1] (setting [10]) stood at 28.5 µM. For the same compound, the CC50 at 96 h in [7] was 757 µM. Further, the selectivity ratio in data set [8] stood at 27.
`CC(=O)c1c(C)nc(-c2ccc([N+](=O)[O-])cc2)n1O`: the values for the IC50 in data set [1] (setting [10]), in [2] and in data set [9] were 0.651 µM, 1.3 µM and 5.9 µM, respectively. The results for the selectivity ratio in data set [3], in data set [5] and in data set [8] were 22, < 8 and 44, respectively. The 50% cytotoxic concentration (CC50) at 96 h in [7] stood at 28.3 µM.
Regarding `COn1c(-c2ccc(N(C)C)cc2)nc(C)c1C(C)=O`, the IC50 in data set [1] (setting [10]) was 62.1 µM. The CC50 at 96 h in [7] came to 197 µM. Moreover, in [8], the selectivity ratio was < 8.
The matching figures for `COc1ccc(-c2nc(C)c(C(C)=O)n2OC)cc1`: 207 µM, 357 µM and < 8.
Turning to `O=C(NNC(=O)C1C2C=CC(C3CC23)C1C(=O)O)c1ccc(C(F)(F)F)cc1` (stereo unspecified), the 50% inhibitory concentration (IC50) was 0.008 µM in [1] (setting [10]), 0.008 µM in [2], 0.008 µM in data set [6] and 0.009 µM in data set [9]. In addition, the selectivity ratio came to 149000 in data set [3], 149000 in data set [4], 133000 in data set [5] and 149000 in [8].
For the compound `CC1(C)CC(=O)c2c(nc(-c3ccc([N+](=O)[O-])cc3)n2OCc2ccccc2Br)C1`, the IC50 in data set [1] (setting [10]) worked out at 2.91 µM; in [2], 28.7 µM; in [9] it was 29.1 µM. Besides, the selectivity ratio in [3] was < 8; in data set [5] it was < 8; in [8], 34. In data set [7], the CC50 at 96 h worked out at 100 µM.
Turning to `COn1c(-c2ccc([N+](=O)[O-])cc2)nc(C)c1C(C)=O`, the IC50 came to 4.76 µM in data set [1] (setting [10]), 13.9 µM in data set [2] and 22.3 µM in data set [9]. Besides, the selectivity ratio in [3] came out at 32; in data set [5], 20; in [8], 93. For the same compound, the CC50 at 96 h in [7] worked out at 444 µM.
As to `CC1(C)CC(=O)c2c(nc(-c3ccc(C(F)(F)F)cc3)n2O)C1`, the IC50 is 0.154 µM in data set [1] (setting [10]), 0.49 µM in data set [2], 0.18 µM in [6] and 2.41 µM in [9]. The selectivity ratio turned out to be 94 in data set [3], 257 in [4], 19 in data set [5] and 300 in data set [8]. In data set [7], the CC50 at 96 h was 46.2 µM.
For `Cc1ccc(C)c(COn2c(-c3ccc([N+](=O)[O-])cc3)nc3c2C(=O)CC(C)(C)C3)c1`, the IC50 in data set [1] (setting [10]) amounted to 1.34 µM; in [2] it was 14.4 µM; in data set [9], 32.3 µM. For the same compound, the results for the selectivity ratio in data set [3], in data set [5] and in data set [8] were < 8, < 8 and 79, respectively. Besides, the CC50 at 96 h in data set [7] came to 105 µM.
In the case of `COn1c(-c2ccc(C(F)(F)F)cc2)nc(C)c1C(C)=O`, the concentration for half-maximal inhibition (IC50) in [1] (setting [10]) came out at 5.9 µM. Moreover, the CC50 at 96 h in [7] is 176 µM. In addition, in data set [8], the selectivity ratio was found to be 30.
The matching figures for `CC1(C)CC(=O)c2c(n(Cc3ccccc3)c(-c3ccc([N+](=O)[O-])cc3)[n+]2[O-])C1`: 27.7 µM, 359 µM and 13.
Take `Nc1ccn(C[C@@H](CO)OCP(=O)(O)O)c(=O)n1` [CIDOFOVIR ANHYDROUS]: the IC50 in data set [2] was found to be 39.4 µM; in data set [6] it was 43.1 µM; in [9], 48.2 µM. For the same compound, the selectivity ratio in data set [3] came out at 28; in data set [4], 26; in [5], 23; in data set [8], 34. Also, the CC50 at 96 h in [7] is 1110 µM.
As to `CC(=O)c1c(C)nc(-c2ccc(C(F)(F)F)cc2)n1O`, in [1] (setting [10]), the IC50 came to 0.07 µM. Besides, the CC50 at 96 h in [7] came out at 3.87 µM. Moreover, the selectivity ratio in data set [8] stood at 55.
The matching figures for `CC(=O)c1c(C)nc(-c2ccc(C#N)cc2)n1O`: 1.12 µM, 84.6 µM and 76.
In the case of `COn1c(-c2ccc([N+](=O)[O-])cc2)nc2c1C(=O)CC(C)(C)C2`, the IC50 is 3.96 µM in data set [1] (setting [10]), 12.5 µM in data set [2], 3.96 µM in data set [6] and 17.9 µM in [9]. Further, the selectivity ratio amounted to 92 in [3], 291 in [4], 65 in data set [5] and 291 in data set [8]. Also, the CC50 at 96 h in data set [7] was determined as 1150 µM.
For `Cn1c2c([n+]([O-])c1-c1ccc(C(F)(F)F)cc1)C(=O)CC(C)(C)C2`, the IC50 in [1] (setting [10]) was 14.2 µM. In addition, in data set [7], the CC50 at 96 h is 2080 µM. Moreover, in [8], the selectivity ratio was found to be 146.
